The source of these data is ChEMBL document CHEMBL3779819, “Design, synthesis and biological evaluation of LBM-A5 derivatives as potent P-glycoprotein-mediated multidrug resistance inhibitors” (Bioorg Med Chem, 2016).

Holding throughout (type): cell-based
The test system of assay [1] is K562/A02. As to the kind of experiment: Reversal of P-gp-mediated resistance to adriamycin in human K562/A02 cells assessed as reduction in adriamycin IC50 at 5 uM after 48 hrs by MTT assay relative to control. A digest of the protocol: (§1)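 K562/A02 cells in RPMI 1640 with 10% FBS, seeded and grown 24 h. Cells given a series of ADM concentrations with or without modulator at 5 μM for 48 h at 37 °C. MTT added for 4 h, A570 read. ADM IC50 from dose–response curves. RF = IC50 without modulator / IC50 with modulator. Triplicates, three independent repeats.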

A short description of assay [2]: Cytotoxicity against human K562/A02 cells assessed as cell viability after 48 hrs by MTT assay. To be noted: K562/A02, 48 h. A digest of the protocol:
(§2)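 K562 and ADM-resistant, P-gp-overexpressing K562/A02 cells seeded at 1~2×10^4 per well, grown 24 h, then given graded compound doses in medium. Exposure 48 h, 37 °C, 5% CO2. MTT added for a further 4 h, absorbance read at 570 nm. IC50 taken from dose–response curves. Each experiment run three times.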

The subject of assay [3] is K562. As to the kind of experiment: Cytotoxicity against human K562 cells assessed as cell viability after 48 hrs by MTT assay. To be noted: K562, 48 h. A digest of the protocol: as §2
Background: Tetrazolium dyes change colour on reduction, which living cells bring about.

Assay [4] relates to K562/A02. The assay can be described thus: Inhibition of P-gp-mediated adriamycin efflux in human K562/A02 cells assessed as intracellular adriamycin accumulation at 5 uM preincubated for 60 mins followed by adriamycin addition measured after 90 mins by flow cytometry. The procedure, abridged: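 K562/A02 cells (ADM-induced, P-gp-overexpressing) seeded at 1.5×10^5/well; modulator or 0.1% DMSO vehicle pre-incubated 60 min, then 20 μM ADM added for 90 min; cells washed three times with PBS at 4°C; retained intracellular ADM read as mean fluorescence intensity by flow cytometry; means±SD of two independent experiments.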
For orientation: In flow cytometry, cells or beads pass a laser one at a time.

Assay [5] is described as follows: (§3) Reversal of P-gp-mediated resistance to adriamycin in human K562/A02 cells assessed as reduction in adriamycin IC50 after 48 hrs by MTT assay. The settings on record: K562/A02, 48 h. The procedure, abridged: as §1
Assay [6] concerns K562/A02. The assay is described as §3. A digest of the protocol: as §1
Assay [7] relates to K562/A02. As to the kind of experiment: Reversal of P-gp-mediated resistance to adriamycin in human K562/A02 cells assessed as reduction in adriamycin IC50 at 0.156 uM after 48 hrs by MTT assay relative to control. The procedure, abridged: (§4)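 K562/A02 cells in RPMI 1640 with 10% FBS, grown 24 h. Cells exposed 48 h at 37 °C to graded ADM concentrations, with or without modulator at 0.078–2.5 μM. MTT added for 4 h, A570 read. Reversal fold = ADM IC50 without modulator / ADM IC50 with modulator. Three independent experiments, mean±SEM.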

Assay [8] has as its system K562/A02. The assay can be described thus: Reversal of P-gp-mediated resistance to adriamycin in human K562/A02 cells assessed as reduction in adriamycin IC50 at 1.25 uM after 48 hrs by MTT assay relative to control. A digest of the protocol:
as §4

In assay [9] the test system is K562/A02. As to the kind of experiment: Potency index, ratio of verapamil to compound for inhibition of P-gp-mediated adriamycin efflux in human K562/A02 cells assessed as intracellular adriamycin accumulation at 5 uM.
The test system of assay [10] is K562/A02. The assay can be described thus: Reversal of P-gp-mediated resistance to adriamycin in human K562/A02 cells assessed as reduction in adriamycin IC50 at 0.625 uM after 48 hrs by MTT assay relative to control. A digest of the protocol: as §4
Assay [11] deals with K562/A02. The assay can be described thus: Inhibition of P-gp-mediated adriamycin efflux in human K562/A02 cells assessed as increase in intracellular accumulation of adriamycin preincubated for 60 mins followed by adriamycin addition measured after 90 mins by flow cytometry. The procedure, abridged:
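K562/A02 cells seeded at 1.5×10^5 per well. Modulator (0.5, 2.5 or 5 μM) or 0.1% DMSO vehicle pre-incubated 60 min. ADM 20 μM then added for 90 min. Cells washed three times in PBS at 4 °C. Retained ADM read as mean fluorescence intensity by flow cytometry. Means±SD of two independent experiments.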

Assay [12] deals with K562/A02. As to the kind of experiment: Reversal of P-gp-mediated resistance to adriamycin in human K562/A02 cells assessed as reduction in adriamycin IC50 at 2.5 uM after 48 hrs by MTT assay relative to control. The procedure, abridged:
as §4

Assay [13] has as its system K562/A02. As to the kind of experiment: Reversal of P-gp-mediated resistance to adriamycin in human K562/A02 cells assessed as reduction in adriamycin IC50 at 0.31 uM after 48 hrs by MTT assay relative to control. The procedure, abridged:
as §4

Assay [14] has as its system K562/A02. The assay can be described thus: Reversal of P-gp-mediated resistance to adriamycin in human K562/A02 cells assessed as reduction in adriamycin IC50 at 0.078 uM after 48 hrs by MTT assay relative to control. The procedure, abridged:
as §4

The structures appear in SMILES notation. pEC50, pIC50: −log10 of the molar value. Structures can show the parent of a compound that is named as a salt.

For `COc1ccc(C(=O)Nc2ccccc2C(=O)Nc2ccc(CCN3CCc4cc(OC)c(OC)cc4C3)cc2)cc1OC`, the fold change (FC) in assay [1] was 30.4. In addition, the pIC50 in assay [2] was 4.30; in [3], 4.71.
Turning to `COc1cc2c(cc1OC)CN(CCc1ccc(-n3cc(COc4cccc5ccccc45)nn3)cc1)CC2`, in assay [1], the fold change (FC) turned out to be 21. The pIC50 in assay [2] and in [3] was below 4.00 throughout.
Turning to `COc1cccc2c1C(=O)c1c(O)c3c(c(O)c1C2=O)C[C@@](O)(C(=O)CO)C[C@@H]3O[C@H]1C[C@H](N)[C@H](O)[C@H](C)O1` [DOXORUBICIN HYDROCHLORIDE], the pIC50 was 4.42 in [2] and 5.21 in assay [3].
For `CCc1ccc(OCc2cn(CCN3CCc4cc(OC)c(OC)cc4C3)nn2)cc1`, in assay [1], the fold change (FC) was 6.1. For the same molecule, the pIC50 in assay [2] and in assay [3] was below 4.00 each time.
Consider `COc1cc2c(cc1OC)CN(CCc1ccc(-n3cc(COc4ccc(C(C)C)cc4)nn3)cc1)CC2`, for which the fold change (FC) in assay [1] is 9.2. For the same molecule, the negative logarithm of the IC50 (pIC50) in assay [2] and in [3] was below 4.00 throughout.
On to `COc1cc2c(cc1OC)CN(CCn1cc(COc3ccc(C)cc3C)nn1)CC2`, for which the fold change (FC) in assay [1] is 4.6. For the same molecule, the pIC50 in [2] and in assay [3] was below 4.00 in each case.
For the molecule `COc1cc2c(cc1OC)CN(CCn1cc(COc3ccccc3C(C)(C)C)nn1)CC2`, the fold change (FC) in assay [1] was found to be 9.6. In addition, the pIC50 in assay [2] and in assay [3] was below 4.00 in each case.
For `COc1ccc(OCc2cn(CCN3CCc4cc(OC)c(OC)cc4C3)nn2)cc1`, the fold change (FC) in [1] came out at 3.4. The pIC50 in [2] and in [3] was below 4.00 in each case.
Regarding `COc1cc2c(cc1OC)CN(CCn1cc(COc3ccc(C(C)C)cc3)nn1)CC2`, the fold change (FC) in [1] stood at 7.7. Besides, the negative logarithm of the IC50 (pIC50) in assay [2] and in assay [3] was below 4.00 throughout.
As to `CCc1ccc(OCc2cn(-c3ccc(CCN4CCc5cc(OC)c(OC)cc5C4)cc3)nn2)cc1`, the fold change (FC) in assay [1] is 9.1. Also, the pIC50 in assay [2] and in assay [3] was below 4.00 each time.
Consider `COc1cc2c(cc1OC)CN(CCc1ccc(-n3cc(COc4ccc(C)cc4)nn3)cc1)CC2`, for which the fold change (FC) in [1] worked out at 5.8. The pIC50 in [2] and in [3] was below 4.00 throughout.
Regarding `COc1cc2c(cc1OC)CN(CCn1cc(COc3ccccc3OC)nn1)CC2`, in assay [1], the fold change (FC) amounted to 4.1. The pIC50 in assay [2] and in [3] was below 4.00 each time.
With `COc1cc2c(cc1OC)CN(CCc1ccc(-n3cc(COc4ccc([N+](=O)[O-])cc4)nn3)cc1)CC2`, the fold change (FC) in assay [1] is 5.4. The pIC50 in assay [2] was below 4.00; in [3], 4.31.
For `COc1cc2c(cc1OC)CN(CCc1ccc(-n3cc(COc4ccc(OC(F)(F)F)cc4)nn3)cc1)CC2`, in that order: 5.9, below 4.00 and 4.43.
For `COc1ccc(OCc2cn(-c3ccc(CCN4CCc5cc(OC)c(OC)cc5C4)cc3)nn2)cc1`, in that order: 3.5, below 4.00 and below 4.00.
In the case of `COc1ccc(CCN(C)CCCC(C#N)(c2ccc(OC)c(OC)c2)C(C)C)cc1OC` (stereo unspecified), the pIC50 in assay [3] was 4.19.
Turning to `COc1cc2c(cc1OC)CN(CCn1cc(COc3ccc([N+](=O)[O-])cc3)nn1)CC2`, in [1], the fold change (FC) came to 3.1. For the same molecule, the pIC50 in [2] and in [3] was below 4.00 in each case.
For the molecule `COc1cc2c(cc1OC)CN(CCc1ccc(-n3cc(COc4ccccc4[N+](=O)[O-])nn3)cc1)CC2`, the fold change (FC) in [1] turned out to be 7.4. In addition, the pIC50 in [2] is below 4.00; in assay [3] it was 4.31.
For `COc1cc2c(cc1OC)CN(CCc1ccc(-n3cc(COc4cccc5cccnc45)nn3)cc1)CC2`, in that order: 10, below 4.00 and 4.55.
For `COc1cc2c(cc1OC)CN(CCc1ccc(-n3cc(COc4ccc5ccccc5c4)nn3)cc1)CC2`, in that order: 8.5, below 4.00 and below 4.00.
As to `COc1cc2c(cc1OC)CN(CCc1ccc(-n3cc(COc4ccccc4)nn3)cc1)CC2`, the fold change (FC) in [1] was 31.4; in assay [7], 2.2; in assay [8] it was 16.9; in [10] it was 11.3; in assay [12], 20.3; in assay [13], 7.2. Besides, the fold change (FC) in assay [14] came out at 1.6. The Flu intensity in [4] was determined as 1280. In addition, the pEC50 in [5] was 6.72. The Activity entry in [6] was “Dose-dependent effect”. The pIC50 in assay [2] and in [3] was below 4.00 in each case. Also, the Ratio in assay [9] is 1.5. Moreover, the inhibition entry in [11] was “Dose-dependent effect”.
For `COc1cc2c(cc1OC)CN(CCn1cc(COc3cccc4ccccc34)nn1)CC2`, the fold change (FC) in assay [1] worked out at 5.7. The pIC50 in assay [2] and in assay [3] was below 4.00 throughout.
As to `COc1cc2c(cc1OC)CN(CCn1cc(COc3ccc(C)c(C)c3)nn1)CC2`, the fold change (FC) in assay [1] came out at 9.1. Besides, the pIC50 in assay [2] and in assay [3] was below 4.00 throughout.
As for `COc1cc2c(cc1OC)CN(CCn1cc(COc3ccc4ccccc4c3)nn1)CC2`, the fold change (FC) in [1] stood at 3.6. The pIC50 in [2] and in assay [3] was below 4.00 throughout.
Take `COc1cc2c(cc1OC)CN(CCc1ccc(-n3cc(COc4ccc(C(C)(C)C)cc4)nn3)cc1)CC2`: the fold change (FC) in assay [1] is 9.3. The pIC50 was below 4.00 in assay [2] and 4.68 in [3].
For `COc1cc2c(cc1OC)CN(CCn1cc(COc3ccc(C)cc3)nn1)CC2`, in that order: 6.2, below 4.00 and below 4.00.
For `COc1cc2c(cc1OC)CN(CCn1cc(COc3ccc(F)cc3)nn1)CC2`, in that order: 2.7, below 4.00 and below 4.00.
With `COc1cc2c(cc1OC)CN(CCc1ccc(-n3cc(COc4ccccc4NC(=O)c4ccccc4)nn3)cc1)CC2`, in assay [1], the fold change (FC) was determined as 23. The pEC50 in assay [5] was 6.32. Moreover, the pIC50 in assay [2] and in [3] was below 4.00 each time.
Turning to `COc1cc2c(cc1OC)CN(CCn1cc(COc3ccc(C(C)(C)C)cc3)nn1)CC2`, the fold change (FC) in assay [1] came out at 20.4. In addition, the pIC50 in assay [2] and in [3] was below 4.00 in each case.

What is called pIC50 is the negative decadic logarithm of the IC50, by convention in mol/L. What is called pEC50 is −log10 of the EC50, conventionally taken in molar units.
